Experimental data gathered from unrelated publications.
Protocols differ between the studies behind these lines.
Read-out: metabolic stability
Matrix: liver microsomes

`[O-][S+](CCN1CCCN(CC(O)Cc2ccccc2)CC1)C(c1ccc(F)cc1)c1ccc(F)cc1` (stereo not shown) gave a compound remaining of 0% (rat; 10 µM, 1 h, pH 7.4).
`N#Cc1ccc(C[C@H](NC(=O)Nc2ccc(F)cc2)C(=O)NCC2(c3ccc(OC(F)(F)F)cc3)CC2)cc1` gave a compound remaining of over 80% (rat; 10 µM, 30 min, pH 7.4).
The compound remaining of `CS(=O)(=O)c1ccc(-c2cnc(N)c(-c3ccc(C(F)(F)F)nc3)c2)cc1` is reported as over 99% (male CD-1 mouse; 1 µM, 30 min).
The compound remaining of `CCCn1nc(C(=O)N2CCCCC2)c2c1CCC(N(C)Cc1ccc(F)cc1)C2` (stereo not shown) is reported as 0% (mouse; 10 µM, 1 h).
The compound remaining of `Cc1ccc2c(c1)nc(CCc1cccc3cccnc13)n2-c1ccccc1` is reported as 0.13% (rat; 1.5 µM, 30 min).
`CCCn1nc(C(=O)N(C)C)c2c1CCC(NCc1ccc(F)cc1)C2` (stereo not shown) has a compound remaining of under 25% (mouse; 10 µM, 1 h).
The compound remaining of `Cc1ncsc1-c1ccc(CNC(=O)[C@@H]2C[C@@H](O)CN2C(=O)[C@@H](NC(=O)CCCCCCCCCCNC(=O)O[C@H]2C[C@@H](C)C=C3C=C[C@H](C)[C@H](CC[C@@H]4C[C@@H](O)CC(=O)O4)[C@H]32)C(C)(C)C)cc1` is reported as 8.23% (mouse; 1 µM, 15 min, pH 7.4).
`Cc1ccc2c(c1)nc(/C=C/c1cccc3cccnc13)n2-c1ccccc1` has a compound remaining of 100% (rat; 1.5 µM, 0 h).
`CCCn1nc(C(=O)N2CCCCC2)c2c1CCC(NCc1ccc(N3CCCCC3)cc1)C2` (stereo not shown) has a compound remaining of 47% (mouse; 10 µM, 1 h).
For `CC(C)NCC(O)COc1cccc2ccccc12` (stereo not shown), the compound remaining was under 7% (male rat; 1 µM, 30 min).
